Measured values reported in ChEMBL document CHEMBL1132386, “Mixture-based synthetic combinatorial libraries” (J Med Chem, 1999).

How the values were obtained:
[1] = Enzyme inhibitory activity towards Matrix metalloproteases
[2] = target: Kappa-type opioid receptor (Cavia porcellus) (UniProt P41144); assay: Inhibitory activity for kappa opioid receptor
[3] = target: GABA-A receptor; anion channel; assay: Inhibition of binding to GABA-A Benzodiazepine receptor; assay type: protein-complex assay
[4] = target: Sigma non-opioid intracellular receptor 1 (Homo sapiens, UniProt Q99720); assay: Inhibitory activity towards Sigma opioid receptor type 1
[5] = target: Mu-type opioid receptor (Homo sapiens, UniProt P35372); assay: Antagonistic activity towards Opioid receptor mu 1; assay type: functional
[6] = target: T1, Adenosine deaminase (Homo sapiens) (UniProt P00813)
T1 sequence (whole entry): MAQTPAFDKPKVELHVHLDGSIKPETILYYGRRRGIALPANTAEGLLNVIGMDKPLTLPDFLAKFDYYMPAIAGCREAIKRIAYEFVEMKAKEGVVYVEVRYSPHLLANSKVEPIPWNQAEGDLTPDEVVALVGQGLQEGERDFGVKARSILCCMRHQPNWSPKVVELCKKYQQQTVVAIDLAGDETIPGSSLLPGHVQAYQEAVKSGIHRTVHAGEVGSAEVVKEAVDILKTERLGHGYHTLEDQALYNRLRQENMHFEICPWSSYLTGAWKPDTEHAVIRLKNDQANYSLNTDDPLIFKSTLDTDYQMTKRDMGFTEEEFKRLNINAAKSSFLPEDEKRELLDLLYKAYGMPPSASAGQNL

[7] = target: Acetylcholinesterase (Homo sapiens, UniProt P22303); assay: Enzyme inhibitory activity towards Acetylcholinesterase
[8] = target: Kappa-type opioid receptor (Cavia porcellus, UniProt P41144); assay: Inhibition of Opioid receptor kappa 1 binding
Procedure, shortened: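 Kappa opioid radioreceptor binding in guinea pig brain homogenate with 3 nM [3H]U69,593 as radioligand, incubated 2.5 h at 25°C. Library mixtures were screened at 4 μg/mL. Data were normalized to percent inhibition using background and total binding.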

Chain of Kappa-type opioid receptor (Cavia porcellus) (P41144 whole entry, looked up): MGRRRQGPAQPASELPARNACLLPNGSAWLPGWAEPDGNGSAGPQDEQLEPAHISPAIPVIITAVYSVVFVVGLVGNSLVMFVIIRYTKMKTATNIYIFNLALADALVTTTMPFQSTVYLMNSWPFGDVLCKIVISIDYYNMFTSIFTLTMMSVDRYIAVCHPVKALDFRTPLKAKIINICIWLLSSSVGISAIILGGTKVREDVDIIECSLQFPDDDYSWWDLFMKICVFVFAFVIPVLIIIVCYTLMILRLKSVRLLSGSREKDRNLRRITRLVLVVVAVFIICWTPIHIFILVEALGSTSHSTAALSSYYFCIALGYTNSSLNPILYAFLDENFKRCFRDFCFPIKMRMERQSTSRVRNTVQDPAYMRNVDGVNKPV
Chain of Sigma non-opioid intracellular receptor 1 (Q99720 whole entry): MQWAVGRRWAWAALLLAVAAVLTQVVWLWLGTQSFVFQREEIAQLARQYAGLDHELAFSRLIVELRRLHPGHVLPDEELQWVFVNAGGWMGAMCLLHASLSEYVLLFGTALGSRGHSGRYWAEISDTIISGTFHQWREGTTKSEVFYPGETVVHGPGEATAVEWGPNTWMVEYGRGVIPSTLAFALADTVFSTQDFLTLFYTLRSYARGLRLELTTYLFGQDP
Chain of Kappa-type opioid receptor (P41144 whole entry): as the sequence (P41144 whole entry, looked up) above
Chain of Mu-type opioid receptor (P35372 whole entry): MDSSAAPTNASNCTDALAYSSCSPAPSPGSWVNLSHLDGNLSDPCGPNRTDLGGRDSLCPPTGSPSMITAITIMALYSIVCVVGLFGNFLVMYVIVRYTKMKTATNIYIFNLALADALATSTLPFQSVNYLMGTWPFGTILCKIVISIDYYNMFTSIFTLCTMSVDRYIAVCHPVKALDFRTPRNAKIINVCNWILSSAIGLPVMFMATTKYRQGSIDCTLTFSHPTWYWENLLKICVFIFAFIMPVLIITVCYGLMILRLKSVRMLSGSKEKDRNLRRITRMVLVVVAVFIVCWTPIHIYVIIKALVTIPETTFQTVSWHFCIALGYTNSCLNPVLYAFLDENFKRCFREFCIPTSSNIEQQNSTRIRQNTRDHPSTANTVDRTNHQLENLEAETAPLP
Chain of Acetylcholinesterase (P22303 whole entry): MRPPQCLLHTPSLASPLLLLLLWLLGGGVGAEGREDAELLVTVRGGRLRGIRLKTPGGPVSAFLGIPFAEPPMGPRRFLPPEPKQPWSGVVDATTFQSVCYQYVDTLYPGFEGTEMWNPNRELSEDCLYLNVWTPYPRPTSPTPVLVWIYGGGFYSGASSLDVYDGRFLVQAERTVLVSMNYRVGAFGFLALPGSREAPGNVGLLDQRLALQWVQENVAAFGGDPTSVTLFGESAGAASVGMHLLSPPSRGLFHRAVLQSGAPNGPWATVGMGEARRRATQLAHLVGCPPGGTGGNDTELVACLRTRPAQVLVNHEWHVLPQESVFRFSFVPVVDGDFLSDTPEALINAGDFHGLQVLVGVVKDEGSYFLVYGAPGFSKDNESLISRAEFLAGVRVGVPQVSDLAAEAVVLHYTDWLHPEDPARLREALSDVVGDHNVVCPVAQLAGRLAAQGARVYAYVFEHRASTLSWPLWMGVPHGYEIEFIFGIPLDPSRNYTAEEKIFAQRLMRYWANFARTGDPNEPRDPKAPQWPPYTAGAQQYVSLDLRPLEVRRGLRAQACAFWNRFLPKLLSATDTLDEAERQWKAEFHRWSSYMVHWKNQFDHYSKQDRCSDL

Structure (SMILES)	IC50 [2]	other results
O=C1CNC(=O)CN1 [DIKETOPIPERAZINE]		IC50 [1]: 30000 nM
CC(C)C[C@@H]1CN2C(=NC[C@@H]2C2CCCCC2)N1C(C)C12CC3CC(CC(C3)C1)C2 (stereo partly drawn)	1210 nM	
CC(N1C2=NC[C@@H](C3CCCCC3)N2C[C@@H]1C1CCCCC1)C12CC3CC(CC(C3)C1)C2 (stereo partly drawn)	> 10000 nM	
C1CCC([C@H]2CN3C(=NC[C@@H]3C3CCCCC3)N2CCC2CC3CCC2C3)CC1 (stereo partly drawn)	560 nM	
CC(C)C[C@@H]1CN2C(=NC[C@@H]2C)N1CCCC1CCCCC1	5440 nM	
CC(C)C[C@@H]1CN2C(=NC[C@H]2C2CCCCC2)N1C(C)C12CC3CC(CC(C3)C1)C2 (stereo partly drawn)	1750 nM	
CC(C)C[C@@H]1CN2C(=NC[C@@H]2C)N1CCC1CC2CCC1C2 (stereo partly drawn)	2310 nM	
CC(C)C[C@@H]1CN2C(=NC[C@H]2C2CCCCC2)N1CCCC1CCCCC1	1770 nM	
CC(C)C[C@@H]1CN2C(=NC[C@@H]2C)N1C(C)C12CC3CC(CC(C3)C1)C2 (stereo partly drawn)	3640 nM	
CC(C)C[C@@H]1CN2C(=NC[C@H]2C2CCCCC2)N1CC1CCC(C)CC1 (stereo partly drawn)	738 nM	
O=c1cc(-c2ccccc2)oc2ccccc12 [FLAVONE]		Ki [3]: 17 nM
O=C1CNC(=O)N1 [HYDANTOIN]		IC50 [4]: 62 nM
CC(C)C[C@@H]1CN2C(=NC[C@@H]2C2CCCCC2)N1CCCC1CCCCC1	3740 nM	
CC(N1C2=NC[C@H](C)N2C[C@@H]1C1CCCCC1)C12CC3CC(CC(C3)C1)C2 (stereo partly drawn)	1940 nM	
CCCCCC(C)N (stereo not drawn) [TUAMINOHEPTANE]		IC50 [5]: 14 nM
Nc1ncnc2c1ncn2[C@@H]1O[C@H](CO)[C@@H](O)[C@H]1O		Ka [6]: 1e+08 M⁻¹
C1CCC([C@H]2CN3C(=NC[C@H]3C3CCCCC3)N2CCC2CC3CCC2C3)CC1 (stereo partly drawn)	524 nM	
CC1CCC(CN2C3=NC[C@H](C)N3C[C@@H]2C2CCCCC2)CC1 (stereo partly drawn)	5060 nM	
c1cc2c(cn1)CCCC2 [5,6,7,8-TETRAHYDROISOQUINOLINE]		IC50 [4]: 56 nM
NC(=O)O [CARBAMIC ACID]		IC50 [7]: 67000 nM
CC(N1C2=NC[C@H](C3CCCCC3)N2C[C@@H]1C1CCCCC1)C12CC3CC(CC(C3)C1)C2 (stereo partly drawn)	1490 nM	
CC(C)C[C@@H]1CN2C(=NC[C@@H]2C2CCCCC2)N1CC1CCC(C)CC1 (stereo partly drawn)	999 nM	IC50 [8]: 3680 nM
